Measured values reported in ChEMBL document CHEMBL1139170, “Synthesis of 3-[4'-(p-chlorophenyl)-thiazol-2'-yl]-2-[(substituted azetidinone/thiazolidinone)-aminomethyl]-6-bromoquinazolin-4-ones as anti-inflammatory agent” (Bioorg Med Chem, 2007).

Experiments:
[1] = Acute toxicity in albino mouse assessed as percent mortality after 24 hrs; format: organism-based; conditions: in vivo, read-out: ALD50
Rattus norvegicus [2] = test: Antiinflammatory activity against carrageenan-induced hind paw oedema in Charles foster rat assessed as inhibition of paw oedema at 50 mg/kg, po after 1 hr; format: functional; design: scale not given: the % may be the effect or the level left
Procedure, shortened: (§1)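 Charles-Foster albino rats of either sex, no pregnant females, 70–95 days old, 100–150 g. Oral dose of 25, 50 or 100 mg/kg given 1 h before carrageenan. Carrageenan was a fresh 1% suspension in 0.9% saline, 0.05 mL under the plantar aponeurosis of the right hind paw. Paw volume measured by plethysmometer before and 3 h after carrageenan. Result is percent inhibition of oedema.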

Mus musculus [3] = test: Analgesic activity in Albino mouse assessed as number of acetic acid-induced writhing at 50 mg/kg, po after 30 min; format: functional
Mus musculus [4] = test: Analgesic activity in Albino mouse assessed as number of acetic acid-induced writhing at 25 mg/kg, po after 30 min; format: functional
Rattus norvegicus [5] = test: Antiinflammatory activity against carrageenan-induced hind paw oedema in Charles foster rat assessed as inhibition of paw oedema at 100 mg/kg, po after 1 hr; format: functional; design: scale not given: the % may be the effect or the level left; procedure, shortened: as §1
Rattus norvegicus [6] = organism: Rattus norvegicus; test: Ulcerogenic activity in 24 hrs fasted Charles foster rat; format: functional
Procedure, shortened: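 Albino rats fasted 24 h, then given compound. Killed 8 h after dosing. Stomach and small intestine examined for hyperaemia, epithelial shedding, petechial or frank haemorrhage, and erosion or ulceration with or without perforation. Any one of these counted as ulcerogenic. Route reported as i.p. for the UD50.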

Rattus norvegicus [7] = test: Antiinflammatory activity against carrageenan-induced hind paw oedema in Charles foster rat assessed as inhibition of paw oedema at 25 mg/kg, po after 1 hr; format: functional; design: scale not given: the % may be the effect or the level left; procedure, shortened: as §1
Mus musculus [8] = test: Analgesic activity in Albino mouse assessed as number of acetic acid-induced writhing at 100 mg/kg, po after 30 min; format: functional

SMILES	LD50 at 24 h [1] [mg/kg]	Activity (Rattus norvegicus [2]) [%]	Activity (Mus musculus [3]) [%]	Activity (Mus musculus [4]) [%]	Activity (Rattus norvegicus [5]) [%]	UD50 (Rattus norvegicus [6]) [mg/kg]	Activity (Rattus norvegicus [7]) [%]	Activity (Mus musculus [8]) [%]
O=c1c2cc(Br)ccc2nc(CN/N=C/c2ccccc2)n1-c1nc(-c2ccc(Cl)cc2)cs1	> 1000	18.75	17.12	–	–	–	–	–
Cc1ccc(C2C(Cl)C(=O)N2NCc2nc3ccc(Br)cc3c(=O)n2-c2nc(-c3ccc(Cl)cc3)cs2)cc1 (centres undefined)	> 1000	29.88	29.12	–	–	–	–	–
O=C1CSC(c2ccc(O)cc2)N1NCc1nc2ccc(Br)cc2c(=O)n1-c1nc(-c2ccc(Cl)cc2)cs1 (centres undefined)	> 1000	35.13	33	–	–	–	–	–
O=C1C(Cl)C(c2ccccc2Cl)N1NCc1nc2ccc(Br)cc2c(=O)n1-c1nc(-c2ccc(Cl)cc2)cs1 (centres undefined)	> 1000	34.21	34.11	–	–	–	–	–
Cc1ccc(/C=N/NCc2nc3ccc(Br)cc3c(=O)n2-c2nc(-c3ccc(Cl)cc3)cs2)cc1	> 1000	19.14	18.52	–	–	–	–	–
O=C1C(Cl)C(c2ccccc2)N1NCc1nc2ccc(Br)cc2c(=O)n1-c1nc(-c2ccc(Cl)cc2)cs1 (centres undefined)	> 1000	29.16	28.59	–	–	–	–	–
O=C1CSC(c2ccccc2)N1NCc1nc2ccc(Br)cc2c(=O)n1-c1nc(-c2ccc(Cl)cc2)cs1 (centres undefined)	> 1000	33.88	32.45	–	–	–	–	–
COc1ccc(/C=N/NCc2nc3ccc(Br)cc3c(=O)n2-c2nc(-c3ccc(Cl)cc3)cs2)cc1	> 1000	23.29	21.69	–	–	–	–	–
CCCCC1C(=O)N(c2ccccc2)N(c2ccccc2)C1=O [PHENYLBUTAZONE]	–	38.9	36.5	16.3	66.58	66.6	18.46	60.23
Cc1ccc(C2SCC(=O)N2NCc2nc3ccc(Br)cc3c(=O)n2-c2nc(-c3ccc(Cl)cc3)cs2)cc1 (centres undefined)	> 1000	34.25	32.87	–	–	–	–	–
COc1ccccc1/C=N/NCc1nc2ccc(Br)cc2c(=O)n1-c1nc(-c2ccc(Cl)cc2)cs1	> 1000	24.66	22.18	–	–	–	–	–
CN(C)c1ccc(C2SCC(=O)N2NCc2nc3ccc(Br)cc3c(=O)n2-c2nc(-c3ccc(Cl)cc3)cs2)cc1 (centres undefined)	> 1000	32.89	28.76	–	–	–	–	–
O=C1CSC(c2ccc(Cl)cc2)N1NCc1nc2ccc(Br)cc2c(=O)n1-c1nc(-c2ccc(Cl)cc2)cs1 (centres undefined)	> 1000	37.06	36.26	–	–	–	–	–
O=C1C(Cl)C(c2ccc(Cl)cc2)N1NCc1nc2ccc(Br)cc2c(=O)n1-c1nc(-c2ccc(Cl)cc2)cs1 (centres undefined)	> 1000	33.07	32.62	–	–	–	–	–
O=C1C(Cl)C(c2ccc(O)cc2)N1NCc1nc2ccc(Br)cc2c(=O)n1-c1nc(-c2ccc(Cl)cc2)cs1 (centres undefined)	> 1000	30.65	29.92	–	–	–	–	–
COc1ccc(C2C(Cl)C(=O)N2NCc2nc3ccc(Br)cc3c(=O)n2-c2nc(-c3ccc(Cl)cc3)cs2)cc1 (centres undefined)	> 1000	31.67	30.67	–	–	–	–	–
O=c1c2cc(Br)ccc2nc(CN/N=C/c2ccc(Cl)cc2)n1-c1nc(-c2ccc(Cl)cc2)cs1	> 1000	25.12	23.42	–	–	–	–	–
CN(C)c1ccc(C2C(Cl)C(=O)N2NCc2nc3ccc(Br)cc3c(=O)n2-c2nc(-c3ccc(Cl)cc3)cs2)cc1 (centres undefined)	> 1000	28.55	27.35	–	–	–	–	–
CN(C)c1ccc(/C=N/NCc2nc3ccc(Br)cc3c(=O)n2-c2nc(-c3ccc(Cl)cc3)cs2)cc1	> 1000	17.88	16.84	–	–	–	–	–
O=C1CSC(c2ccccc2Cl)N1NCc1nc2ccc(Br)cc2c(=O)n1-c1nc(-c2ccc(Cl)cc2)cs1 (centres undefined)	> 1000	38.35	37.36	14.22	67.45	195.6	17.84	61.12
O=c1c2cc(Br)ccc2nc(CN/N=C/c2ccc(O)cc2)n1-c1nc(-c2ccc(Cl)cc2)cs1	> 1000	20.23	18.96	–	–	–	–	–
COc1ccccc1C1C(Cl)C(=O)N1NCc1nc2ccc(Br)cc2c(=O)n1-c1nc(-c2ccc(Cl)cc2)cs1 (centres undefined)	> 1000	32.45	31.89	–	–	–	–	–
COc1ccccc1C1SCC(=O)N1NCc1nc2ccc(Br)cc2c(=O)n1-c1nc(-c2ccc(Cl)cc2)cs1 (centres undefined)	> 1000	36.98	35.43	–	–	–	–	–
O=c1c2cc(Br)ccc2nc(CN/N=C/c2ccccc2Cl)n1-c1nc(-c2ccc(Cl)cc2)cs1	> 1000	26.44	24.68	–	–	–	–	–
COc1ccc(C2SCC(=O)N2NCc2nc3ccc(Br)cc3c(=O)n2-c2nc(-c3ccc(Cl)cc3)cs2)cc1 (centres undefined)	> 1000	36.11	34.27	–	–	–	–	–
